Series [1] addresses Protease (Human immunodeficiency virus 1, UniProt Q9YQ12). Kind of series: Inhibition of HIV1 protease activity.
In series [2] the target is Human immunodeficiency virus type 1 reverse transcriptase (Human immunodeficiency virus 1, UniProt Q72547). Kind of series: Antiviral activity against HIV1 Reverse transcriptase activity. In short, it runs like this: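 C8166-CCR5 human CD4+ T cells (3 × 10^4) in RPMI 1640 with 10% FBS were mixed with compound and infected with HIV-1 NL43 inoculum normalized to 1 × 10^5 cpm RT activity, then held at 37 °C. Four days after infection, supernatant RT activity was read with poly(A) template, oligo(dT) primer and [32P]TTP. Run in duplicate or triplicate. EC50 reported.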

For series [3], the system named is Human immunodeficiency virus 1. Kind of series: Antiviral activity against HIV1 NL4-3 infected human C8166-CCR5 cells assessed as decrease in virus-induced cytopathicity after 72 hrs by cell associated dehydrogenase activity assay. The format is functional, organism-based. The conditions noted are these: Human immunodeficiency virus 1, NL4-3, C8166-CCR5, 72 h. A general note: Cytopathic effects are the visible damage that an infection or toxin causes in cultured cells.

Series [4] in a line: Cytotoxicity against […] human C8166-CCR5 cells assessed as decrease in cell viability by cell associated dehydrogenase activity assay. It is filed as cell-based. In short, it runs like this: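 C8166-CCR5 human CD4+ T cells, grown in RPMI 1640 with 10% FBS and antibiotics, seeded at 3 × 10^4 cells per well with compound across a concentration series. Incubated at 37 °C for 72 h. Viability read by cell-associated dehydrogenase activity (CCK-8). Run in duplicate or triplicate. CC50 is the 50% cytostatic concentration.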

Series [5] in a line: Selectivity index, ratio of CC50 for human C8166-CCR5 cells to EC50 for HIV1 NL4-3. The format is toxicity, cell-based. The conditions noted are these: read-out: Ratio CC50/EC50. In short, it runs like this: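 SI = CC50/EC50. CC50 is from the 72 h CCK-8 viability assay in uninfected C8166-CCR5 cells. EC50 is from supernatant RT activity four days after HIV-1 NL43 infection of the same cells.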

Series [6] is described as follows: Selectivity index, ratio of CD50 for human MT4 cells to ID50 for HIV1. The conditions noted are these: read-out: Selectivity Index. It is filed as toxicity, cell-based.
The subject of series [7] is Human immunodeficiency virus 1. Briefly: Antiviral activity against HIV1 3B infected human CCR5 cells assessed as decrease in viral syncytium formation. The format is functional, organism-based. The conditions noted are these: Human immunodeficiency virus 1, 3B.

In brackets after ≈: the same amount, converted by molar mass. Where only a bound is given, the exact number is not on record here.

Chain of Protease (Q9YQ12 whole entry): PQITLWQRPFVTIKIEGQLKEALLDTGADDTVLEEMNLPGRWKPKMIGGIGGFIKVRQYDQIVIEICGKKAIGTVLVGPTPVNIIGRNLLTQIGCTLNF

One may read the IC50 as the concentration that inhibits the measured activity by half. Lower therefore signals greater potency. In turn, `C[C@H]1[C@H](C)CC[C@]2(C(=O)O)CC[C@]3(C)C(=CC[C@@H]4[C@@]5(C)CC[C@H](O)C(C)(C)[C@@H]5CC[C@]43C)[C@H]12` [URSOLIC ACID] displayed a half-inhibitory concentration (IC50) in series [1] of 8 µM. This counts as single-digit micromolar.

In series [1], `C=C(C)[C@@H]1CC[C@]2(C(=O)O)CC[C@]3(C)[C@H](CC[C@@H]4[C@@]5(C)CC[C@H](O)C(C)(C)[C@@H]5CC[C@]43C)[C@@H]12` [BETULINIC ACID GLUTARYL HEMI ESTER] yielded an IC50 of 4 µM.

`CC1(C)CC[C@]2(C(=O)NCCCCCC(=O)O)CC[C@]3(C)C(=CC[C@@H]4[C@@]5(C)CC[C@H](OC(=O)CCCCC(=O)O)C(C)(C)[C@@H]5CC[C@]43C)[C@@H]2C1` had a 50% inhibitory concentration (IC50) in series [1] of 1.7 µM.

`COc1cc(/C=C/C(=O)O[C@H]2CC[C@]34C[C@]35CC[C@]3(C)[C@@H]([C@H](C)CCC=C(C)C)CC[C@@]3(C)[C@@H]5CC[C@H]4C2(C)C)ccc1O` [GAMMA ORYZANOL]: the 50% inhibitory concentration (IC50) in series [2] is 3.65 µM.

By EC50 is commonly meant the concentration at which the effect is half-maximal. One may read the CC50 as the concentration giving 50% cytotoxicity. In the case of `CO[C@H]1CC[C@]2(C)[C@H](CC[C@@]3(C)CC4=CC[C@@H]5C(C)(C)[C@H](OC(=O)CCC(=O)Oc6c(O)cc7oc(-c8ccccc8)cc(=O)c7c6O)CC[C@@]5(C)[C@@H]4CC[C@@H]32)C1(C)C`, in series [3], the EC50 came out at 55.4 µg/mL (≈ 68.4 µM). Further, the CC50 in series [4] is more than 100 µg/mL. The selectivity ratio in series [5] is 2.3.

On to `CO[C@@H]1CC[C@]2(C)[C@H](CC[C@@]3(C)CC4=CC[C@@H]5C(C)(C)[C@H](OC(=O)CCC(=O)OCc6cc(=O)c(OC(=O)CCC(=O)O[C@@H]7CC[C@@]8(C)[C@@H]9CC[C@H]%10[C@@](C)(CC[C@@H]%11C(C)(C)[C@H](OC)CC[C@]%11%10C)CC9=CC[C@@H]8C7(C)C)co6)CC[C@@]5(C)[C@@H]4CC[C@@H]32)C1(C)C`, for which the EC50 in series [3] stood at 0.12 µg/mL (≈ 0.0984 µM). For the same compound, in series [4], the CC50 turned out to be 4.2 µg/mL (≈ 3.44 µM). For the same compound, the selectivity ratio in series [5] came out at 35.

Compound `CC1(C)CC[C@]2(C(=O)O)CC[C@]3(C)C(=CC[C@@H]4[C@@]5(C)CC[C@H](O)C(C)(C)[C@@H]5CC[C@]43C)[C@@H]2C1` [OLEANOLIC ACID GLUTARYL HEMI ESTER] gave an IC50 in series [1] of 4 µM.

Consider `CO[C@H]1CC[C@]2(C)[C@H](CC[C@@]3(C)CC4=CC[C@@H]5C(C)(C)[C@H](OC(=O)CCC(=O)OCc6cc(=O)c(OC(=O)CCC(=O)O[C@@H]7CC[C@@]8(C)[C@@H]9CC[C@H]%10[C@@](C)(CC[C@@H]%11C(C)(C)[C@@H](OC)CC[C@]%11%10C)CC9=CC[C@@H]8C7(C)C)co6)CC[C@@]5(C)[C@@H]4CC[C@@H]32)C1(C)C`, for which, in series [3], the EC50 is 5.94 µg/mL (≈ 4.87 µM). Further, in series [4], the CC50 was more than 100 µg/mL. In addition, in series [5], the selectivity ratio was more than 5000.

On to `C[C@H]1[C@H](C)CC[C@]2(C(=O)O)CC[C@]3(C)C(=CC[C@@H]4[C@@]5(C)CC[C@H](O)C(C)(C)[C@@H]5CC[C@]43C)[C@H]12` [URSOLIC ACID GLUTARYL HEMI ESTER], for which, in series [1], half-maximal inhibition (IC50) required 4 µM.

For `CO[C@@H]1CC[C@]2(C)[C@H](CC[C@@]3(C)CC4=CC[C@@H]5C(C)(C)[C@H](O)CC[C@@]5(C)[C@@H]4CC[C@@H]32)C1(C)C`, the EC50 in series [3] was more than 100 µg/mL. For the same compound, the CC50 in series [4] is more than 100 µg/mL.

`C=C(CC[C@@H](C)[C@H]1CC[C@@]2(C)[C@@H]3CC[C@H]4C(C)(C)[C@@H](OC(=O)/C=C/c5ccc(O)c(OC)c5)CC[C@@]45C[C@@]35CC[C@]12C)C(C)C` gave an IC50 in series [2] of 3.08 µM.

As for `CO[C@H]1CC[C@]2(C)[C@H](CC[C@@]3(C)CC4=CC[C@@H]5C(C)(C)[C@H](OC(=O)CCC(=O)Oc6cc(-c7oc8cc(O)cc(O)c8c(=O)c7O)ccc6O)CC[C@@]5(C)[C@@H]4CC[C@@H]32)C1(C)C`, the EC50 in series [3] came to 23.2 µg/mL (≈ 27.6 µM). Also, the half-maximal cytotoxic concentration (CC50) in series [4] was more than 100 µg/mL. In addition, in series [5], the selectivity ratio is more than 5000.

Consider `C=C(C)[C@@H]1CC[C@]2(C)CC[C@]3(C)[C@H](CC[C@@H]4[C@@]5(C)CCC(=O)C(C)(C)[C@@H]5CC[C@]43C)[C@@H]12` [LUPENONE], for which the IC50 in series [2] was 4.94 µM.

For `CC1(C)[C@@H](O)CC[C@]2(C)[C@H]3C(=O)C=C4[C@@H]5C[C@@](C)(C(=O)O)CC[C@]5(C)CC[C@@]4(C)[C@]3(C)CC[C@@H]12` [ENOXOLONE], in series [6], the selectivity ratio is 9.6.

Regarding `CO[C@H]1CC[C@]2(C)[C@H](CC[C@@]3(C)CC4=CC[C@@H]5C(C)(C)[C@H](O)CC[C@@]5(C)[C@@H]4CC[C@@H]32)C1(C)C`, the EC50 in series [3] was more than 100 µg/mL. In series [4], the CC50 was more than 100 µg/mL.

As to `CO[C@@H]1CC[C@]2(C)[C@H](CC[C@@]3(C)CC4=CC[C@@H]5C(C)(C)[C@H](OC(=O)CCC(=O)Oc6c(O)cc7oc(-c8ccccc8)cc(=O)c7c6O)CC[C@@]5(C)[C@@H]4CC[C@@H]32)C1(C)C`, in series [3], the EC50 worked out at 21.4 µg/mL (≈ 26.5 µM). In addition, in series [4], the CC50 was more than 100 µg/mL. Moreover, the selectivity ratio in series [5] was determined as 4.9.

On to `C=C(C)[C@@H]1CC[C@]2(COC(C)=O)CC[C@]3(C)[C@H](CC[C@@H]4[C@@]5(C)CC[C@H](OC(C)=O)C(C)(C)[C@@H]5CC[C@]43C)[C@@H]12` [BETULIN DIACETATE], for which, in series [2], half-maximal inhibition (IC50) was put at 2.66 µM.

In the case of `CO[C@@H]1CC[C@]2(C)[C@H](CC[C@@]3(C)CC4=CC[C@@H]5C(C)(C)[C@H](OC(=O)CCC(=O)Oc6cc(-c7oc8cc(O)cc(O)c8c(=O)c7O)ccc6O)CC[C@@]5(C)[C@@H]4CC[C@@H]32)C1(C)C`, the EC50 in series [3] came out at 26.6 µg/mL (≈ 31.6 µM). Further, the CC50 in series [4] is more than 100 µg/mL. Also, the selectivity ratio in series [5] was 4.8.

For `CC1(C)[C@H](O)CC[C@]2(C)C3=CC[C@@]4(C)[C@@H]5C[C@](C)(COC(=O)c6ccccc6)CC[C@]5(C)CC[C@]4(C)C3=CC[C@@H]12`, the IC50 in series [2] was 4.04 µM.

On to `C[C@H]1[C@H](C)CC[C@]2(C(=O)O)CC[C@]3(C)C(=CC[C@@H]4[C@@]5(C)CC[C@H](O)C(C)(C)[C@@H]5CC[C@]43C)[C@H]12` [URSOLIC ACID HYDROGEN MALONATE], for which the IC50 in series [1] was 6 µM.

Take `CO[C@@H]1CC[C@]2(C)[C@H](CC[C@@]3(C)CC4=CC[C@@H]5C(C)(C)[C@H](OC(=O)CCC(=O)Oc6coc(CO)cc6=O)CC[C@@]5(C)[C@@H]4CC[C@@H]32)C1(C)C`: the half-maximal effective concentration (EC50) in series [3] came out at 4.13 µg/mL (≈ 6.07 µM). Moreover, the CC50 in series [4] is 22.2 µg/mL (≈ 32.6 µM). Further, in series [5], the selectivity ratio was found to be 5.4.

As to `CC1=C[C@@H]([C@H](O)[C@H](C)[C@@H]2C[C@@H](O)[C@@]3(O)[C@@H]4CC[C@@H]5C(C)(C)O[C@@H]6CC(=O)O[C@@]56C[C@]4(O)CC[C@@]23C)OC1=O` [MICRANDILACTONE C], the CC50 in series [4] was more than 200 µg/mL. Further, in series [7], the EC50 was 7710 µg/mL (≈ 14400 µM).

In series [1], `CC1(C)CC[C@]2(C(=O)O)CC[C@]3(C)C(=CC[C@@H]4[C@@]5(C)CC[C@H](O)C(C)(C)[C@@H]5CC[C@]43C)[C@@H]2C1` [OLEANOLIC_ACID] showed a half-inhibitory concentration (IC50) of 8 µM. This counts as single-digit micromolar.

`Cc1cn([C@H]2C[C@H](N=[N+]=[N-])[C@@H](CO)O2)c(=O)[nH]c1=O` [ZIDOVUDINE]: the EC50 in series [3] came out at 0.02 µg/mL (≈ 0.0748 µM). Further, the CC50 in series [4] is more than 100 µg/mL. Also, the selectivity ratio in series [5] was more than 5000.

As for `CC1(C)CC[C@]2(C(=O)NCCCCCC(=O)O)CC[C@]3(C)C(=CC[C@@H]4[C@@]5(C)CC[C@H](O)C(C)(C)[C@@H]5CC[C@]43C)[C@@H]2C1`, 1.7 µM corresponded to half-maximal inhibition in series [1] (IC50).

As to `CO[C@H]1CC[C@]2(C)[C@H](CC[C@@]3(C)CC4=CC[C@@H]5C(C)(C)[C@H](OC(=O)CCC(=O)Oc6coc(CO)cc6=O)CC[C@@]5(C)[C@@H]4CC[C@@H]32)C1(C)C`, in series [3], the concentration for a half-maximal effect (EC50) turned out to be 6.75 µg/mL (≈ 9.91 µM). Moreover, the CC50 in series [4] was more than 100 µg/mL. Besides, the selectivity ratio in series [5] was determined as 86.8.
